Measurements: ChEMBL document CHEMBL2176957, “Discovery of a novel noniminosugar acid α glucosidase chaperone series” (J Med Chem, 2012)
Values after ≈ are worked out from the molar mass of the structure shown. Blank lines part the entries; values can stand above or below the compound they belong to. Active and inactive are the calls of the source. No cut-off for these calls is given here.

Key:
[1] = biological target: T1, Lysosomal alpha-glucosidase (Homo sapiens, UniProt P10253); experiment: Inhibition of wild type recombinant GAA preincubated for 5 mins measured after 45 mins using blue-shifted dye by fluorescence assay
[2] = biological target: T1, Lysosomal alpha-glucosidase; experiment: Inhibition of wild type recombinant GAA preincubated for 5 mins measured after 45 mins using red-shifted dye by fluorescence assay
[3] = Aqueous solubility in PBS buffer
Caco-2 [4] = experiment: Permeability from apical to basolateral side of human Caco2 cells
Liver = experiment: Half life in mouse liver microsomes
Caco-2 [5] = experiment: Permeability from basolateral to apical side of human Caco2 cells
[6] = Cytotoxicity in human F2845 cells at 5 uM after 6 days by confocal laser-scanning microscopic analysis; type: cell-based; details: f2845, 144 h
Procedure, shortened: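 Primary wild-type dermal fibroblasts and patient-derived Pompe fibroblasts (passage 7) grown on chamber slides and exposed to compound for 5 or 6 days. Viability judged from the cultures examined by immunostaining and confocal microscopy.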

[7] = biological target: T1, Lysosomal alpha-glucosidase; experiment: Increase in translocation of GAA to lysosome in human F3248 cells at 5 uM after 5 days by confocal laser-scanning microscopic analysis; type: cell-based
Procedure, shortened: (§1)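 Wild-type primary dermal fibroblasts or Pompe patient fibroblasts (F3248, F0833, F2845; low passage) treated with compound for 5 or 6 days. Fixed in 3% paraformaldehyde, permeabilized with 0.1% Triton X-100, blocked, stained with mouse anti-GAA (Alexa-488) and goat anti-cathepsin D (Alexa-555), DAPI counterstain. Confocal images taken at fixed laser settings; percentage of cells with lysosomal GAA co-localization scored.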

[8] = biological target: T1, Lysosomal alpha-glucosidase; experiment: Increase in translocation of GAA to lysosome in human F2845 cells at 5 uM after 5 days by confocal laser-scanning microscopic analysis; type: cell-based; procedure, shortened: as §1
[9] = biological target: T1, Lysosomal alpha-glucosidase; experiment: Increase in translocation of GAA to lysosome in human F0833 cells at 1 uM after 5 days by confocal laser-scanning microscopic analysis; type: cell-based; procedure, shortened: as §1
[10] = biological target: T1, Lysosomal alpha-glucosidase; experiment: Ratio of Kd for wild type recombinant NT-495 labelled GAA to IC50 for wild type recombinant GAA (unknown origin
[11] = biological target: T1, Lysosomal alpha-glucosidase; experiment: Binding affinity at wild type recombinant GAA assessed as thermostabilization of protein at 50 uM incubated at 66 degC for 60 mins
Procedure, shortened: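 GAA incubated at 66 °C for 60 min with compound at 50 μM, compared with room-temperature incubation. Residual enzymatic activity read out and expressed as the ratio of heated to room-temperature activity; DMSO controls run in duplicate.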

[12] = biological target: T1, Lysosomal alpha-glucosidase; experiment: Increase in translocation of GAA to lysosomes in human wild type fibroblasts at 15 uM after 6 days confocal laser-scanning microscopic analysis; procedure, shortened: as §1
[13] = biological target: T1, Lysosomal alpha-glucosidase; experiment: Increase in GAA activity in human F2845 cells incubated for 5 days by fluorescence assay relative to vehicle-treated control; type: cell-based
Procedure, shortened: (§2)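 Fibroblasts seeded at 5,000 cells/well and treated 5 days, with media and compound renewed on day 3. Assayed directly or after PBS wash and 18 h or 40 h in compound-free medium. Cells were incubated 2 h at 37 °C in pH 4.0 citrate/phosphate buffer with 3 mM 4-MUG and acarbose, then stopped at pH 10. Background subtracted, normalized to vehicle (100%); triplicate, mean ±SD.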

Caco-2 [14] = experiment: Efflux ratio from basolateral to apical side to apical to basolateral side of human Caco2 cells; type: ADME, cell-based
[15] = biological target: T1, Lysosomal alpha-glucosidase; experiment: Binding affinity at wild type recombinant GAA assessed as rise in melting temperature of protein using SYPRO Orange dye by fluorescence assay
Procedure, shortened: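 Thermal shift of recombinant wild-type GAA (1 μM) with SYPRO Orange (5×) in 50 mM citrate buffer pH 5.0 with 100 mM KCl, 10 mM NaCl, 1 mM MgCl2. Six-point compound series, 0.82–200 μM final, 2% DMSO, DMSO controls. Heated 20 to 95 °C at 4.8 °C/s; fluorescence ex 498/em 580 nm; Tm calculated from the melt curve.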

[16] = biological target: T1, Lysosomal alpha-glucosidase; experiment: Increase in GAA activity in human F2845 cells incubated for 5 days followed by 18 to 40 hrs wash out by fluorescence assay relative to vehicle-treated control; type: cell-based; procedure, shortened: as §2
[17] = biological target: T1, Lysosomal alpha-glucosidase; experiment: Increase in translocation of GAA to lysosome in human F3248 cells at 1 uM after 5 days by confocal laser-scanning microscopic analysis; type: cell-based; procedure, shortened: as §1
[18] = biological target: T1, Lysosomal alpha-glucosidase; experiment: Increase in translocation of GAA to lysosome in human F0833 cells at 5 uM after 5 days by confocal laser-scanning microscopic analysis; type: cell-based; procedure, shortened: as §1
[19] = biological target: T1, Lysosomal alpha-glucosidase; experiment: Increase in GAA activity in human wild type skin fibroblasts incubated for 5 days by fluorescence assay relative to vehicle-treated control; procedure, shortened: as §2
[20] = biological target: T1, Lysosomal alpha-glucosidase; experiment: Increase in translocation of GAA to lysosomes in human wild type skin fibroblasts at 5 uM after 6 days by confocal laser-scanning microscopic analysis; procedure, shortened: as §1
[21] = biological target: T1, Lysosomal alpha-glucosidase; experiment: Increase in translocation of GAA to lysosome in human F2845 cells at 1 uM after 5 days by confocal laser-scanning microscopic analysis; type: cell-based; procedure, shortened: as §1
[22] = biological target: T1, Lysosomal alpha-glucosidase; experiment: Increase in GAA activity in human wild type skin fibroblasts incubated for 5 days followed by 18 to 40 hrs wash out by fluorescence assay relative to vehicle-treated control; procedure, shortened: as §2

SMILES: O=C1Cc2cc(S(=O)(=O)N3CCN(c4cccc(C(F)(F)F)c4)CC3)ccc2N1
IC50 ([1]; read-out: IC50): 14.9 µM | IC50 ([2]; read-out: IC50): 14.9 µM

SMILES: CC(=O)N1CCN(S(=O)(=O)c2ccc3c(c2)CC(=O)N3)CC1
IC50 ([1]; read-out: IC50): 11.9 µM | IC50 ([2]; read-out: IC50): 14.9 µM

SMILES: CC(=O)Nc1ccc(S(=O)(=O)N2CCN(c3ccc(C(C)=O)cc3)CC2)cc1
IC50 [1]: Not Active | IC50 [2]: Not Active

SMILES: CC(=O)c1ccc(N2CCN(S(=O)(=O)c3ccc4c(c3)C(Cl)(Cl)C(=O)N4)CC2)cc1
IC50 ([1]; read-out: IC50): 32.6 µM | IC50 ([2]; read-out: IC50): 41 µM

SMILES: CC(=O)c1ccc(N2CCN(C(=O)c3ccc4c(c3)CCC(=O)N4)CC2)cc1
IC50 [1]: Not Active | IC50 [2]: Not Active

SMILES: CC(=O)c1ccc(N2CCN(S(=O)(=O)c3ccc(N4CCCC4=O)cc3)CC2)cc1
IC50 [1]: Not Active | IC50 [2]: Not Active

SMILES: O=C1Cc2cc(S(=O)(=O)N3CCNCC3)ccc2N1
IC50 [1]: Not Active | IC50 [2]: Not Active

SMILES: CC(=O)c1ccc(N2CCN(S(=O)(=O)c3ccc4[nH]c(=O)oc4c3)CC2)cc1
IC50 [1]: Not Active | IC50 [2]: Not Active

SMILES: CC(=O)c1ccc(N2CCN(S(=O)(=O)c3ccc4c(c3)n(C)c(=O)n4C)CC2)cc1
IC50 [1]: Not Active | IC50 [2]: Not Active

SMILES: CC(=O)c1ccc(N2CCN(S(=O)(=O)c3ccc4c(c3)CC(C)N4C(C)=O)CC2)cc1 (stereo unspecified)
IC50 [1]: Not Active | IC50 [2]: Not Active

SMILES: CC(=O)c1ccc(N2CCN(S(=O)(=O)c3ccc4c(c3)oc(=O)n4C)CC2)cc1
IC50 [1]: Not Active | IC50 [2]: Not Active

SMILES: CC(=O)c1ccc(N2CCN(S(=O)(=O)c3ccc4c(c3)OCC(=O)N4)CC2)cc1
IC50 [1]: Not Active | IC50 [2]: Not Active

SMILES: CC(=O)N1CCN(c2ccc(NS(=O)(=O)c3ccc4c(c3)CC(=O)N4)cc2)CC1
IC50 [1]: Not Active | IC50 [2]: Not Active

SMILES: CC(=O)c1ccc(N2CCN(S(=O)(=O)c3cc4c(cc3Cl)NC(=O)C4)CC2)cc1
Activity [6]: Toxic | Activity [7]: Active | Activity [8]: Active | Activity [9]: inactive | Ratio [10]: 20 | Activity [11]: Active | IC50 ([1]; read-out: IC50): 1.63 µM | solubility [3]: 20.8 µM (≈ 9.03 µg/mL) | Papp (Caco-2 [4]): 54.3 ×10⁻⁶ cm/s | Activity [12]: 40% | Activity [13]: Active | Ratio (Caco-2 [14]): 0.57 | Activity [15]: Active | Activity [16]: Active | IC50 ([2]; read-out: IC50): 1.63 µM | t1/2 (Liver): > 60 min | Activity [17]: inactive | Activity [18]: Active | Activity [19]: Active | Activity [20]: 30% | Activity [21]: inactive | Activity [22]: Active | Papp (Caco-2 [5]): 30.9 ×10⁻⁶ cm/s

SMILES: CC(=O)c1ccc(N2CCN(S(=O)(=O)c3ccc4c(c3)CCCN4C(C)=O)CC2)cc1
IC50 [1]: Not Active | IC50 [2]: Not Active

SMILES: CC(=O)c1ccc(N2CCN(S(=O)(=O)c3ccc4c(c3)CCCC(=O)N4)CC2)cc1
IC50 [1]: Not Active | IC50 [2]: Not Active

SMILES: CC(=O)c1ccc(N2CCN(S(=O)(=O)c3ccc4c(c3)C(=O)OC4)CC2)cc1
IC50 [1]: Not Active | IC50 [2]: Not Active

SMILES: CC(=O)c1ccc(N2CCN(C(=O)c3ccc4c(c3)CC(=O)N4)CC2)cc1
IC50 [1]: Not Active | IC50 [2]: Not Active

SMILES: CC(=O)c1ccc(N2CCN(S(=O)(=O)c3ccc4[nH]c(=O)[nH]c4c3)CC2)cc1
IC50 [1]: Not Active | IC50 [2]: Not Active

The remaining lines, values ahead:

IC50 [1]: Not Active | IC50 [2]: Not Active
SMILES: CC(=O)c1ccc(N2CCN(S(=O)(=O)c3ccc4c(c3)CCC(=O)N4)CC2)cc1

IC50 [1]: Not Active | IC50 [2]: Not Active
SMILES: O=C1Cc2cc(S(=O)(=O)N3CCN(c4ccc(C(F)(F)F)cc4)CC3)ccc2N1

IC50 ([1]; read-out: IC50): 13 µM | IC50 ([2]; read-out: IC50): 13 µM
SMILES: O=C1Cc2cc(S(=O)(=O)N3CCN(c4ccc(CO)cc4)CC3)ccc2N1

IC50 ([1]; read-out: IC50): 1.88 µM | solubility [3]: 37.3 µM (≈ 13.9 µg/mL) | Papp (Caco-2 [4]): 17.8 ×10⁻⁶ cm/s | IC50 ([2]; read-out: IC50): 2.37 µM | t1/2 (Liver): > 60 min | Papp (Caco-2 [5]): 19.5 ×10⁻⁶ cm/s
SMILES: O=C1Cc2cc(S(=O)(=O)N3CCN(c4ccc(O)cc4)CC3)ccc2N1

IC50 ([1]; read-out: IC50): 25.9 µM | IC50 ([2]; read-out: IC50): 36.6 µM
SMILES: COC(=O)c1ccc(N2CCN(S(=O)(=O)c3ccc4c(c3)CC(=O)N4)CC2)cc1

IC50 [1]: Not Active | IC50 [2]: Not Active
SMILES: Cc1ccc(N2CCN(S(=O)(=O)c3ccc4c(c3)CC(=O)N4)CC2)cc1

IC50 ([1]; read-out: IC50): 3.66 µM | IC50 ([2]; read-out: IC50): 3.26 µM
SMILES: O=C1Cc2cc(S(=O)(=O)N3CCN(c4ccc([N+](=O)[O-])cc4)CC3)ccc2N1

IC50 ([1]; read-out: IC50): 94.3 µM | IC50 ([2]; read-out: IC50): 94.3 µM
SMILES: O=C1Cc2cc(S(=O)(=O)N3CCN(c4ccc(Cl)cc4)CC3)ccc2N1

IC50 [1]: Not Active | IC50 [2]: Not Active
SMILES: O=C1Cc2cc(S(=O)(=O)N3CCN(c4ccc(F)cc4)CC3)ccc2N1

IC50 ([1]; read-out: IC50): 23.7 µM | IC50 ([2]; read-out: IC50): 18.8 µM
SMILES: COc1ccc(N2CCN(S(=O)(=O)c3ccc4c(c3)CC(=O)N4)CC2)cc1

IC50 ([1]; read-out: IC50): 3.66 µM | IC50 ([2]; read-out: IC50): 4.11 µM
SMILES: O=Cc1ccc(N2CCN(S(=O)(=O)c3ccc4c(c3)CC(=O)N4)CC2)cc1

IC50 [1]: Not Active | IC50 [2]: Not Active
SMILES: O=C1Cc2cc(S(=O)(=O)N3CCN(c4ccc(Br)cc4)CC3)ccc2N1

IC50 ([1]; read-out: IC50): 2.91 µM | solubility [3]: 14.9 µM (≈ 5.7 µg/mL) | IC50 ([2]; read-out: IC50): 3.26 µM | t1/2 (Liver): 57 min
SMILES: N#Cc1ccc(N2CCN(S(=O)(=O)c3ccc4c(c3)CC(=O)N4)CC2)cc1
